38 sequences from the array DNA melting data of Ke et al. (doi:10.1101/2024.01.08.574731) can be followed below.

A short description of data set [1]: folding enthalpy; higher = less favourable; fluorescence melt of hairpins on a sequencing array, two-state fit. As to conditions: sodium 0.088 M. An outline of the steps: (§1)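 In 50 mM Na-HEPES pH 8.0 containing 25 mM NaCl, hairpins from the library on a sequenced MiSeq flow cell were imaged for Cy3 fluorescence at 2.5 °C steps up to 60 °C, with Cy3 and quencher oligos annealed. After normalisation to pre-quench Cy3 and to control constructs, two-state fits with bootstrapping gave melting temperature and folding enthalpy. Four replicates were combined by inverse-variance weighting, and fitted temperatures were shifted up by 9.35 °C to match UV melts.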

Data set [2] in a line: melting temperature; fluorescence melt of hairpins on a sequencing array, two-state fit, raised by 9.35 °C to match UV melts. As to conditions: sodium 0.088 M. Put shortly:
as §1

Regarding GATCCTAGGGAGGATC ((((((....)))))), the folding enthalpy in data set [1] is -29.6 kcal/mol. Besides, the Tm in data set [2] amounted to 51.8 °C.

Consider GATCCTATCCAGGATC ((((((....)))))), for which the folding enthalpy in data set [1] is -33.8 kcal/mol. In addition, the Tm in data set [2] is 53 °C.

GATCCTATCTAGGATC ((((((....)))))): the folding enthalpy in data set [1] is -37.3 kcal/mol. The Tm in data set [2] turned out to be 52.7 °C.

With GATCCTATGCAGGATC ((((((....)))))), the folding enthalpy in data set [1] was -35.2 kcal/mol. The Tm in data set [2] is 53 °C.

GATCCTATTAAGGATC ((((((....)))))): the folding enthalpy in data set [1] is -44.9 kcal/mol. Also, in data set [2], the Tm is 52.2 °C.

Regarding GATCCTCACTAGGATC ((((((....)))))), in data set [1], the folding enthalpy was -35.1 kcal/mol. Moreover, the Tm in data set [2] stood at 51.7 °C.

Take GATCCTCAGAGGATC ((((((...)))))): the folding enthalpy in data set [1] was -31.6 kcal/mol. The Tm in data set [2] came out at 52.1 °C.

For GATCCTCATAGGATC ((((((...)))))), the folding enthalpy in data set [1] was -37.4 kcal/mol. In data set [2], the Tm is 53.1 °C.

On to GATCCTCATTAGGATC ((((((....)))))), for which the folding enthalpy in data set [1] is -33.8 kcal/mol. Besides, the Tm in data set [2] turned out to be 51.1 °C.

As for GATCCTCCAGAGGATC ((((((....)))))), the folding enthalpy in data set [1] is -35.5 kcal/mol. Moreover, the Tm in data set [2] worked out at 55.5 °C.

For the sequence GATCCTCGTCAGGATC ((((((....)))))), in data set [1], the folding enthalpy is -25.1 kcal/mol. The Tm in data set [2] came to 50.8 °C.

Turning to GATCCTCTCAAGGATC ((((((....)))))), the folding enthalpy in data set [1] was -39.9 kcal/mol. Moreover, in data set [2], the Tm was 53.2 °C.

As for GATCCTCTCAGGATC ((((((...)))))), the folding enthalpy in data set [1] was -36.4 kcal/mol. Moreover, the Tm in data set [2] turned out to be 55 °C.

Consider GATCCTCTGAGGATC ((((((...)))))), for which the folding enthalpy in data set [1] is -33 kcal/mol. Further, in data set [2], the Tm was determined as 51.9 °C.

Regarding GATCCTCTGCAGGATC ((((((....)))))), the folding enthalpy in data set [1] was -37 kcal/mol. Further, in data set [2], the Tm was determined as 50.7 °C.

GATCCTCTTCAGGATC ((((((....)))))): the folding enthalpy in data set [1] was -38.2 kcal/mol. Further, the Tm in data set [2] was found to be 51.3 °C.

On to GATCCTGAACAGGATC ((((((....)))))), for which the folding enthalpy in data set [1] is -38.4 kcal/mol. Besides, the Tm in data set [2] amounted to 59.9 °C.

As for GATCCTGACCAGGATC ((((((....)))))), the folding enthalpy in data set [1] is -45.1 kcal/mol. Moreover, the Tm in data set [2] came out at 56.5 °C.

As for GATCCTGATAAGGATC ((((((....)))))), in data set [1], the folding enthalpy is -37 kcal/mol. The Tm in data set [2] was found to be 64.4 °C.

Turning to GATCCTGCAAGGATC ((((((...)))))), the folding enthalpy in data set [1] was -39.6 kcal/mol. In addition, the Tm in data set [2] amounted to 68.5 °C.

As to GATCCTGCACAGGATC ((((((....)))))), the folding enthalpy in data set [1] was -47.2 kcal/mol. In addition, the Tm in data set [2] is 58.9 °C.

Take GATCCTGCATAGGATC ((((((....)))))): in data set [1], the folding enthalpy was -43.4 kcal/mol. Also, the Tm in data set [2] stood at 60.9 °C.

Turning to GATCCTGCCCAGGATC ((((((....)))))), the folding enthalpy in data set [1] was -49.4 kcal/mol. Besides, in data set [2], the Tm came to 57 °C.

Regarding GATCCTGCCGAGGATC ((((((....)))))), the folding enthalpy in data set [1] is -32.1 kcal/mol. The Tm in data set [2] stood at 53 °C.

On to GATCCTGCCTAGGATC ((((((....)))))), for which the folding enthalpy in data set [1] is -43.7 kcal/mol. Moreover, the Tm in data set [2] was 54.7 °C.

Take GATCCTGCGCAGGATC ((((((....)))))): the folding enthalpy in data set [1] is -53 kcal/mol. Also, the Tm in data set [2] is 59.3 °C.

Take GATCCTGCTCAGGATC ((((((....)))))): the folding enthalpy in data set [1] is -48.1 kcal/mol. Further, the Tm in data set [2] is 55.2 °C.

As to GATCCTGGAAACGGGATC (((((.(....).))))), the folding enthalpy in data set [1] was -42.8 kcal/mol. Besides, in data set [2], the Tm was 50.9 °C.

With GATCCTGGATAGGATC ((((((....)))))), the folding enthalpy in data set [1] was -39 kcal/mol. Further, the Tm in data set [2] came out at 57.5 °C.

As for GATCCTGGGGAGGATC ((((((....)))))), in data set [1], the folding enthalpy is -36.8 kcal/mol. Further, the Tm in data set [2] is 51 °C.

In the case of GATCCTGTAAAGGATC ((((((....)))))), in data set [1], the folding enthalpy is -39.6 kcal/mol. Moreover, in data set [2], the Tm amounted to 60.5 °C.

In the case of GATCCTGTCAAGGATC ((((((....)))))), the folding enthalpy in data set [1] is -42.7 kcal/mol. For the same sequence, in data set [2], the Tm is 64.9 °C.

In the case of GATCCTGTGCAGGATC ((((((....)))))), the folding enthalpy in data set [1] was -43.2 kcal/mol. The Tm in data set [2] worked out at 55 °C.

In the case of GATCCTGTGGAGGATC ((((((....)))))), the folding enthalpy in data set [1] is -31.8 kcal/mol. Moreover, in data set [2], the Tm turned out to be 51.8 °C.

GATCCTTAAAGGATC ((((((...)))))): the folding enthalpy in data set [1] is -33.7 kcal/mol. Moreover, the Tm in data set [2] was 51.7 °C.

For the sequence GATCCTTACAAGGATC ((((((....)))))), in data set [1], the folding enthalpy was -38.1 kcal/mol. Moreover, the Tm in data set [2] was 54.2 °C.

Regarding GATCCTTAGGAGGATC ((((((....)))))), the folding enthalpy in data set [1] was -39.2 kcal/mol. Besides, the Tm in data set [2] was determined as 51 °C.

Consider GATCCTTATCAGGATC ((((((....)))))), for which, in data set [1], the folding enthalpy was -33.2 kcal/mol. Besides, the Tm in data set [2] was determined as 51 °C.
